PMC9303875 (Clinical Pharmacology in Drug Development, 2022)
Read-outs that look alike come from different tables or passages of the source. Marks after values point to notes of the source that are not given here. Blank lines part the entries; values can stand above or below the compound they belong to.

Columns and labels:
plasma 2-HG = experiment: Plasma 2-HG pharmacodynamics in patients with newly diagnosed mIDH1/2 AML; format: in vivo, human; conditions: for reduction of mean trough plasma 2-HG concentrations (up to): after multiple doses, combined with chemotherapy; for mean reduction in plasma 2-HG concentration: enasidenib started C1D1, by induction C1D14
Summary of the method: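 Plasma was sampled within 30 min predose and at 0.5, 2, 4, 6, 8 (and 24, per footnote) h on induction C1D1/C1D14 and consolidation C1D1; the delayed-start cohort was sampled on C1D8/C1D21. 2-HG was measured by surrogate-analyte (¹³C₅ 2-HG) LC-MS/MS, LLOQ 30 ng/mL, with BLQ set to LLOQ. AUEC0-8, AUEC0-24, BAUEC0-24 and Rtrough used actual times. C1D14 reductions were grouped by best overall response: CR; IR (CRi, CRp, MLFS, PR); NR (SD, PD).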

bone marrow 2-HG = experiment: Bone marrow 2-HG pharmacodynamics in patients with newly diagnosed mIDH1/2 AML; format: in vivo, human; conditions: after multiple doses; combined with chemotherapy
Summary of the method: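 Bone marrow aspirates from patients on oral ivosidenib or enasidenib once daily plus chemotherapy. 2-HG was quantified by LC-MS/MS using a qualified surrogate analyte method, with ¹³C₅ 2-HG as the surrogate for calibrators and QCs. LLOQ was 10 ng/mL, and BLQ values were set to LLOQ. Percentage reduction from baseline was computed using actual times relative to dosing.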

CYP3A4 = conditions: healthy participants; cited from earlier work
[1] = format: in vivo, human; conditions: for time to steady-state PK based on Ctrough: continuous once-daily dosing combined with chemotherapy
Summary of the method: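 Samples were taken predose and 0.5–8 h (24 h per footnote) post-dose with once-daily dosing. AUC0-24, Cmax, tmax and Ctrough were derived using actual times, and predose BLQ values were set to 0. Accumulation ratio was C1D14/C1D1 or C1D21/C1D8 of induction. Steady state was judged from Ctrough across cycles, and consolidation data pooled both regimens (ME or ARA-C).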

2-HG [2] = conditions: ivosidenib 500 mg once daily single agent, cited from earlier work
mIDH1 R/R AML = conditions: patients with mIDH1 R/R AML; ivosidenib 500 mg once daily; cited from earlier work
[3] = cited from earlier work
[4] = tested on: advanced mIDH2 hematologic malignancies; conditions: cited from earlier work
2-HG [5] = conditions: cited from earlier work; for plasma 2-HG reduction from baseline, maximum / plasma 2-HG reduction from baseline, median: enasidenib 100 mg once daily
[6] = cited from earlier work; remark: listed apart in the source
IDH2-R172 = conditions: preclinical and in vitro data; cited from earlier work
[7] = ivosidenib 500 mg QD + chemotherapy, Consolidation C1D1
[8] = ivosidenib 500 mg QD + chemotherapy, Induction C1D1
[9] = ivosidenib 500 mg QD + chemotherapy, Induction C1D14
[10] = ivosidenib 500 mg QD + chemotherapy, Induction C1D14 / induction C1D1
[11] = enasidenib 100 mg QD + chemotherapy, Consolidation C1D1
[12] = enasidenib 100 mg QD starting day 1 + chemotherapy, Induction C1D1
[13] = enasidenib 100 mg QD starting day 1 + chemotherapy, Induction C1D14
[14] = enasidenib 100 mg QD starting day 8 + chemotherapy, Induction C1D8
[15] = enasidenib 100 mg QD starting day 8 + chemotherapy, Induction C1D21

time to steady-state PK based on Ctrough [1]: ≤ 14 days | Racc AUC0-24 (accumulation ratio based on AUC0-24), mean (SD) [1, 7]: 1.38 (0.83); 24 | Racc Cmax (accumulation ratio based on Cmax), mean (SD) [1, 7]: 1.21 (0.69); 30 | Racc AUC0-24 (accumulation ratio based on AUC0-24), mean (SD) [1, 10]: 2.35 (1.2); 38 | Racc Cmax (accumulation ratio based on Cmax), mean (SD) [1, 10]: 1.69 (0.71); 49
SMILES: N#Cc1ccnc(N2C(=O)CC[C@H]2C(=O)N(c2cncc(F)c2)[C@H](C(=O)NC2CC(F)(F)C2)c2ccccc2Cl)c1 [Ivosidenib, ivosidenib]
reduction of mean trough plasma 2-HG concentrations (up to) (plasma 2-HG): ≤ 99% | %BAUEC0-24 (percentage reduction of plasma 2-HG based on AUEC0-24), mean (RSD%) (plasma 2-HG; [7]): 91.0 (16.9); 28% | %Rtrough (percentage reduction of plasma 2-HG at the end of a dosing interval), mean (RSD%) (plasma 2-HG; [7]): 90.7 (17.2); 28% | Plasma 2-HG AUEC0-24, mean (RSD%) (plasma 2-HG; [7]): 1090 (39.8); 29 ng • h/mL | %BAUEC0-24 (percentage reduction of plasma 2-HG based on AUEC0-24), mean (RSD%) (plasma 2-HG; [8]): 53.0 (30.5); 48^b % | %Rtrough (percentage reduction of plasma 2-HG at the end of a dosing interval), mean (RSD%) (plasma 2-HG; [8]): 80.8 (28.1); 48^b % | %BAUEC0-24 (percentage reduction of plasma 2-HG based on AUEC0-24), mean (RSD%) (plasma 2-HG; [9]): 90.0 (23.8); 46% | %Rtrough (percentage reduction of plasma 2-HG at the end of a dosing interval), mean (RSD%) (plasma 2-HG; [9]): 89.8 (23.9); 46% | Plasma 2-HG AUEC0-24, mean (RSD%) (plasma 2-HG; [9]): 1120 (51.8); 47 ng • h/mL | reduction of mean trough bone marrow 2-HG concentrations (up to) (bone marrow 2-HG): up to 99% | AUC parameters when coadministered with itraconazole (CYP3A4): increased | Cmax when coadministered with itraconazole (CYP3A4): unaffected | patients achieving a ≥90% reduction in plasma 2-HG concentrations (2-HG [2]; after multiple doses): 71% | reduction in bone marrow 2-HG concentrations (2-HG [2]): > 90% | overall response rate (ORR) (mIDH1 R/R AML): 41.6% | half-life ([3]; ivosidenib 500 mg once daily single agent, after a single dose): 93 h | accumulation ratio ([3]; ivosidenib 500 mg once daily single agent, after multiple doses): ≈ 2 fold | time to steady state based on observed Ctrough ([3]; ivosidenib 500 mg once daily single agent): ≤ 14 days | ivosidenib clearance with concomitant moderate or strong CYP3A4 inhibitors ([3]; patients, phase 1 single-agent study): decreased

time to steady-state PK based on Ctrough [1]: ≤ 14 days | Racc AUC0-24 (accumulation ratio based on AUC0-24), mean (SD) [1, 11]: 7.93 (4.29); 18 | Racc Cmax (accumulation ratio based on Cmax), mean (SD) [1, 11]: 7.15 (4.59); 24
SMILES: CC(C)(O)CNc1nc(Nc2ccnc(C(F)(F)F)c2)nc(-c2cccc(C(F)(F)F)n2)n1 [Enasidenib, enasidenib]
ORR ([4]; all patients receiving enasidenib 100 mg once daily): 38.5% | ORR ([4]; enasidenib 100 mg once daily, patients with IDH2-R140 mutations): 35.4% | ORR ([4]; enasidenib 100 mg once daily, patients with IDH2-R172 mutations): 53.3% | plasma 2-HG reduction from baseline, maximum (2-HG [5]; IDH2-R140Q mutations): 99% | plasma 2-HG reduction from baseline, median (2-HG [5]; IDH2-R140Q mutations): 93% | plasma 2-HG reduction from baseline, maximum (2-HG [5]; IDH2-R172K mutations): 94% | plasma 2-HG reduction from baseline, median (2-HG [5]; IDH2-R172K mutations): 28% | median reduction in 2-HG concentrations from baseline (2-HG [5]; enasidenib dose of 100 mg): 90.4% | median reduction in 2-HG concentrations from baseline (2-HG [5]; enasidenib doses of <100 mg): 92.4% | median reduction in 2-HG concentrations from baseline (2-HG [5]; enasidenib doses of >100 mg): 93.1% | reduction of mean trough plasma 2-HG concentrations (up to) (plasma 2-HG): ≤ 99% | %BAUEC0-24 (percentage reduction of plasma 2-HG based on AUEC0-24), mean (RSD%) (plasma 2-HG; [11]): 80.6 (25.1); 21% | %Rtrough (percentage reduction of plasma 2-HG at the end of a dosing interval), mean (RSD%) (plasma 2-HG; [11]): 77.1 (37.8); 21% | Plasma 2-HG AUEC0-24, mean (RSD%) (plasma 2-HG; [11]): 1800 (116.1); 21 ng • h/mL | %BAUEC0-24 (percentage reduction of plasma 2-HG based on AUEC0-24), mean (RSD%) (plasma 2-HG; [12]): 18.7 (108.0); 57% | %Rtrough (percentage reduction of plasma 2-HG at the end of a dosing interval), mean (RSD%) (plasma 2-HG; [12]): 37.8 (68.2); 57% | %BAUEC0-24 (percentage reduction of plasma 2-HG based on AUEC0-24), mean (RSD%) (plasma 2-HG; [13]): 85.0 (24.7); 45% | %Rtrough (percentage reduction of plasma 2-HG at the end of a dosing interval), mean (RSD%) (plasma 2-HG; [13]): 84.7 (24.6); 45% | Plasma 2-HG AUEC0-24, mean (RSD%) (plasma 2-HG; [13]): 2030 (134.4); 45 ng • h/mL | %BAUEC0-24 (percentage reduction of plasma 2-HG based on AUEC0-24), mean (RSD%) (plasma 2-HG; [14]): 73.9 (28.1); 16% | %Rtrough (percentage reduction of plasma 2-HG at the end of a dosing interval), mean (RSD%) (plasma 2-HG; [14]): 82.8 (18.0); 16% | Plasma 2-HG AUEC0-24, mean (RSD%) (plasma 2-HG; [14]): 3960 (72.5); 16 ng • h/mL | %BAUEC0-24 (percentage reduction of plasma 2-HG based on AUEC0-24), mean (RSD%) (plasma 2-HG; [15]): 83.1 (34.6); 15% | %Rtrough (percentage reduction of plasma 2-HG at the end of a dosing interval), mean (RSD%) (plasma 2-HG; [15]): 82.3 (40.5); 15% | Plasma 2-HG AUEC0-24, mean (RSD%) (plasma 2-HG; [15]): 1670 (130.2); 15 ng • h/mL | mean reduction in plasma 2-HG concentration (plasma 2-HG; patients with IDH2-R140 mutations (n = 41)): 89.3% | mean reduction in plasma 2-HG concentration (plasma 2-HG; patients with IDH2-R172 mutations (n = 14)): 76.9% | arithmetic mean percentage reduction of plasma 2-HG based on BAUEC0-8 (plasma 2-HG; enasidenib starting on induction C1D1, following the first enasidenib dose): 7.1% | reduction in plasma 2-HG AUEC0-8 (plasma 2-HG; enasidenib starting on induction C1D8, at C1D8): 71.6% | median 2-HG reduction (plasma 2-HG; in this study, enasidenib combined with chemotherapy): > 75% | terminal half-life ([6]; enasidenib single agent): ≈ 137 hours | time to steady state ([6]; enasidenib single agent): ≤ 29 days | accumulation ([6]; once-daily administration, ref data on file): ≈ 10 fold | reduction of mean trough bone marrow 2-HG concentrations (up to) (bone marrow 2-HG): up to 99% | potency against IDH2-R172 compared with IDH2-R140 (IDH2-R172): less potent
